In ChEMBL document CHEMBL3046760, “Preharvest L-arginine treatment induced postharvest disease resistance to Botrysis cinerea in tomato fruits” (2011):
Active and inactive are the calls of the source. The rule behind the calls is not given here.

Legend:
Botrytis cinerea [1] = test: Induction of resistance to Botryotinia fuckeliana-induced tomato fruit Solanum lycopersicum cv. No. 4 Zhongshu gray mold disease assessed as disease incidence at 1 mM injected near root area measured after 6 days relative to control; format: functional
Summary of the method: (§1)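 Plants received 5 mL of L-arginine (0.5, 1 or 5 mM) by injection at a cut near the root area, with distilled water as control; 30 plants per treatment. Green mature fruit were picked 0–12 days after treatment. Fruit were ethanol-sterilised and wounded at three equator sites, each receiving 10 μL of 2 × 10^5 conidia/mL. Fruit were kept at 25 °C, 90–95% RH. Incidence and lesion area (3.14 × (d/2)²) were scored at 4 days; three replicates.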

Botrytis cinerea [2] = test: Induction of resistance to Botryotinia fuckeliana-induced tomato fruit Solanum lycopersicum cv. No. 4 Zhongshu gray mold disease assessed as inhibition of lession area at 1 mM injected near root area measured after 9 days relative to control; format: functional; conditions: 216 h; summary of the method: as §1
Botrytis cinerea [3] = test: Induction of resistance to Botryotinia fuckeliana-induced tomato fruit Solanum lycopersicum cv. No. 4 Zhongshu gray mold disease assessed as inhibition of lession area at 1 mM injected near root area measured after 6 days relative to control; format: functional; conditions: 144 h; summary of the method: as §1
Solanum lycopersicum [4] = test: Induction of resistance to Botrytis cinerea-induced Solanum lycopersicum (tomato) fruit Solanum lycopersicum cv. No. 4 Zhongshu gray mold disease assessed as induction of defensive enzyme chitinase activity at 1 mM preharvest treatment measured after 3 days relative to control; format: functional
Summary of the method: (§2)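 Plants received 1 mM L-arginine (5 mL) injected near the root, with a water control. Fruit mesocarp was extracted in phosphate pH 6.8 (PAL, PPO) or acetate pH 5 (CHI, GLU) buffer. Readouts: PAL, L-phenylalanine in borate pH 8.8, 30 °C 1 h, A290. PPO, 0.1 M catechol, ΔA420 over 3 min. CHI, colloidal chitin at 40 °C then snailase, A585. GLU, 0.4% laminarin at 37 °C 1 h, DNS, A500. Three replicates.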

Botrytis cinerea [5] = test: Induction of resistance to Botryotinia fuckeliana-induced tomato fruit Solanum lycopersicum cv. No. 4 Zhongshu gray mold disease assessed as disease incidence at 5 mM injected near root area measured after 3 days relative to control; format: functional; summary of the method: as §1
Botrytis cinerea [6] = test: Induction of resistance to Botryotinia fuckeliana-induced tomato fruit Solanum lycopersicum cv. No. 4 Zhongshu gray mold disease assessed as disease incidence at 1 mM injected near root area measured after 12 days relative to control; format: functional, organism-based; summary of the method: as §1
Botrytis cinerea [7] = test: Induction of resistance to Botryotinia fuckeliana-induced tomato fruit Solanum lycopersicum cv. No. 4 Zhongshu gray mold disease assessed as disease incidence at 1 mM injected near root area measured after 3 days relative to control; format: functional; summary of the method: as §1
Solanum lycopersicum [8] = test: Induction of resistance to Botrytis cinerea-induced Solanum lycopersicum (tomato) fruit Solanum lycopersicum cv. No. 4 Zhongshu gray mold disease assessed as increase in NO content at 1 mM preharvest treatment measured after 3 days relative to control; format: functional, organism-based
Summary of the method: (§3)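 Plants received 1 mM L-arginine (5 mL) injected near the root, with a water control. Frozen fruit mesocarp was extracted in HEPES-KOH pH 7.6 buffer. For NO, extract was pretreated with catalase and SOD, oxyhemoglobin was added, and A550 was read at 37 °C against a buffer blank; results are given as μmol/g FW. NOS was measured by the hemoglobin assay on cytosolic/microsomal fractions. Three replicates.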

Solanum lycopersicum [9] = test: Induction of resistance to Botrytis cinerea-induced Solanum lycopersicum (tomato) fruit Solanum lycopersicum cv. No. 4 Zhongshu gray mold disease assessed as induction of total phenolics content at 1 mM preharvest treatment measured after 3 days relative to control; format: functional
Summary of the method: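 Plants received 1 mM L-arginine (5 mL) injected near the root, with a water control. A685 was calibrated against […] and expressed as catechin equivalents (mg/100 g FW). Mean of three replicates.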

Solanum lycopersicum [10] = test: Induction of resistance to Botrytis cinerea-induced Solanum lycopersicum (tomato) fruit Solanum lycopersicum cv. No. 4 Zhongshu gray mold disease assessed as induction of defensive enzyme polyphenoloxidase activity at 1 mM preharvest treatment measured after 3 days relative to control; format: functional, organism-based; summary of the method: as §2
Botrytis cinerea [11] = test: Induction of resistance to Botryotinia fuckeliana-induced tomato fruit Solanum lycopersicum cv. No. 4 Zhongshu gray mold disease assessed as disease incidence at 5 mM injected near root area measured after 6 days relative to control; format: functional; summary of the method: as §1
Botrytis cinerea [12] = test: Effect on mycelial growth of Botryotinia fuckeliana relative to control; format: functional, organism-based
Summary of the method: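 Mycelial growth on PDA containing 1 mM L-arginine in the molten agar. A 7 mm B. cinerea disk was placed at the centre of a 90 mm dish and incubated at 25 °C. Colony diameter was read at 2, 3 and 4 days. Inhibition (%) = (control diameter − treated diameter)/(control diameter − 7 mm) × 100. Triplicate plates; the experiment was run twice.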

Solanum lycopersicum [13] = test: Induction of resistance to Botrytis cinerea-induced Solanum lycopersicum (tomato) fruit Solanum lycopersicum cv. No. 4 Zhongshu gray mold disease assessed as increase in NOS activity at 1 mM preharvest treatment measured after 3 days relative to control; format: functional, organism-based; summary of the method: as §3
Solanum lycopersicum [14] = test: Induction of resistance to Botrytis cinerea-induced Solanum lycopersicum (tomato) fruit Solanum lycopersicum cv. No. 4 Zhongshu gray mold disease assessed as induction of defensive enzyme beta-1,3-glucanase activity at 1 mM preharvest treatment measured after 3 days relative to control; format: functional; summary of the method: as §2
Botrytis cinerea [15] = test: Induction of resistance to Botryotinia fuckeliana-induced tomato fruit Solanum lycopersicum cv. No. 4 Zhongshu gray mold disease assessed as disease incidence at 0.5 mM injected near root area measured after 3 days relative to control; format: functional; summary of the method: as §1
Botrytis cinerea [16] = test: Induction of resistance to Botryotinia fuckeliana-induced tomato fruit Solanum lycopersicum cv. No. 4 Zhongshu gray mold disease assessed as inhibition of lession area at 1 mM injected near root area measured after 12 days relative to control; format: functional; conditions: 288 h; summary of the method: as §1
Solanum lycopersicum [17] = test: Induction of resistance to Botrytis cinerea-induced Solanum lycopersicum (tomato) fruit Solanum lycopersicum cv. No. 4 Zhongshu gray mold disease assessed as induction of defensive enzyme beta-1,3-glucanase activity at 1 mM preharvest treatment measured after 6 days relative to control; format: functional; summary of the method: as §2
Botrytis cinerea [18] = test: Induction of resistance to Botryotinia fuckeliana-induced tomato fruit Solanum lycopersicum cv. No. 4 Zhongshu gray mold disease assessed as disease incidence at 0.5 mM injected near root area measured after 12 days relative to control; format: functional, organism-based; summary of the method: as §1
Botrytis cinerea [19] = test: Induction of resistance to Botryotinia fuckeliana-induced tomato fruit Solanum lycopersicum cv. No. 4 Zhongshu gray mold disease assessed as inhibition of lession area at 1 mM injected near root area measured after 3 days relative to control; format: functional; conditions: 72 h; summary of the method: as §1
Solanum lycopersicum [20] = test: Induction of resistance to Botrytis cinerea-induced Solanum lycopersicum (tomato) fruit Solanum lycopersicum cv. No. 4 Zhongshu gray mold disease assessed as induction of defensive enzyme beta-1,3-glucanase activity at 1 mM preharvest treatment measured after 9 days relative to control; format: functional; summary of the method: as §2
Botrytis cinerea [21] = test: Induction of resistance to Botryotinia fuckeliana-induced tomato fruit Solanum lycopersicum cv. No. 4 Zhongshu gray mold disease assessed as disease incidence at 0.5 mM injected near root area measured after 6 days relative to control; format: functional; summary of the method: as §1
Botrytis cinerea [22] = test: Induction of resistance to Botryotinia fuckeliana-induced tomato fruit Solanum lycopersicum cv. No. 4 Zhongshu gray mold disease assessed as disease incidence at 5 mM injected near root area measured after 12 days relative to control; format: functional, organism-based; summary of the method: as §1
Solanum lycopersicum [23] = test: Induction of resistance to Botrytis cinerea-induced Solanum lycopersicum (tomato) fruit Solanum lycopersicum cv. No. 4 Zhongshu gray mold disease assessed as induction of defensive enzyme phenylalanine ammonialyase activity at 1 mM preharvest treatment measured after 9 days relative to control; format: functional, organism-based; summary of the method: as §2

In the case of `N=C(N)NCCC[C@H](N)C(=O)O` [ARGININE], the Activity (Botrytis cinerea [1]) is reported as 18%, the inhibition in vivo at 1000 µM (Botrytis cinerea [2]) is reported as 90% and the inhibition in vivo at 1000 µM (Botrytis cinerea [3]) is reported as 90%. For the same compound, the “fold change (FC)” value (Solanum lycopersicum [4]) was 1.9, the Activity (Botrytis cinerea [5]) was 37% and the Activity (Botrytis cinerea [6]) was “Active”. The Activity (Botrytis cinerea [7]) was 16%, the Activity (Solanum lycopersicum [8]) was “Active” and the “fold change (FC)” value (Solanum lycopersicum [9]) was 1.17. For the same compound, the Activity (Solanum lycopersicum [10]) was “Active”, the Activity (Botrytis cinerea [11]) was 38% and the Activity (Botrytis cinerea [12]) was “inactive”. For the same compound, the Activity (Solanum lycopersicum [13]) was “Active”, the “fold change (FC)” value (Solanum lycopersicum [14]) was 1.6 and the Activity (Botrytis cinerea [15]) was 29%. The inhibition in vivo at 1000 µM (Botrytis cinerea [16]) was 85%, the “fold change (FC)” value (Solanum lycopersicum [17]) was 1.4 and the Activity (Botrytis cinerea [18]) was “Active”. For the same compound, the inhibition in vivo at 1000 µM (Botrytis cinerea [19]) was 86%, the “fold change (FC)” value (Solanum lycopersicum [20]) was 3.1 and the Activity (Botrytis cinerea [21]) was 31%. The Activity (Botrytis cinerea [22]) was “Active” and the Activity (Solanum lycopersicum [23]) was “Active”.
